Experimental data published in ChEMBL document CHEMBL3259774, “Antimycobacterial activity of chiral aminoalcohols with camphane scaffold” (Eur J Med Chem, 2014).
In brackets after ≈: the same amount, converted by molar mass.

Test system: Mycobacterium tuberculosis
Experiment: Antimycobacterial activity against rifampicin and isoniazid-resistant Mycobacterium tuberculosis 43 assessed as growth inhibition
Format: functional
Outline: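 MDR strain 43, resistant to rifampicin and isoniazid, was a clinical isolate from an HIV-negative Bulgarian adult with pulmonary TB. Tested by the Canetti proportion method on Löwenstein–Jensen medium, with compound in DMSO added before coagulation. Colonies were compared with drug-free control as percent inhibition. MIC is the lowest concentration giving complete inhibition (0% growth).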

SMILES	MIC [µM]
CC1(C)[C@@H]2CC[C@@]1([C@@H](O)CN1CCCCC1)C(=O)C2	18.9 (≈ 5.02 µg/mL)
CC1CCN(C[C@@H](O)[C@]23CC[C@H](CC2=O)C3(C)C)CC1	0.72 (≈ 0.201 µg/mL)
CC1(C)[C@@H]2CC[C@@]1([C@@H](O)CN1CCN(c3ccc(F)cc3)CC1)C(=O)C2	0.55 (≈ 0.198 µg/mL)
CC1(C)[C@@H]2CC[C@@]1([C@H](O)CN1CCN(c3ccc(F)cc3)CC1)C(=O)C2	0.55 (≈ 0.198 µg/mL)
CC1(C)[C@@H]2CC[C@@]1([C@H](O)CN1CCN(c3ccc(Cl)cc3)CC1)C(=O)C2	0.27 (≈ 0.102 µg/mL)
CC1(C)[C@@H]2CC[C@@]1([C@@H](O)CN1CCOCC1)C(=O)C2	> 18.7
